Published values gathered from unrelated publications.
Each line is one published result; the experiments were not run side by side.
Target: 3-phosphoinositide-dependent protein kinase 1 (PDPK1, Homo sapiens, UniProt O15530)
Mode: inhibitor

COc1cccc2c(NCc3ccccc3)nc(-n3c(N)nc4ccccc43)nc12 — inhibition (target engagement in cells, chemoproteomics; 20 mM): -5.3%
CN1CC(Oc2cnc(C#N)cc2-c2ccn3nc(NC(=O)C4CC4)cc3c2)C1 — inhibition (enzyme activity; 1 µM): 12%
COc1cc2ncnc(Nc3ccc(Oc4ccccc4)c(C)c3C)c2cc1OC — inhibition (enzyme activity; 1 µM): -2%
CS(=O)(=O)Nc1cccc(-c2csc(NC(=O)CSc3nc4nccnc4c(=O)n3CCc3ccccc3)n2)c1 — inhibition (enzyme activity; 10 µM): 7%
CN(C)C1CCN(CC#Cc2nn(C3CCCC3)c3nc(NCc4ccccc4)ncc23)C1 (centres unmarked) — inhibition (enzyme activity, FRET; 10 µM): 3%
CSc1nc(C)c(-c2ccnc(Nc3ccc(N4CCOCC4)cc3)c2)[nH]1 — inhibition (enzyme activity; 10 µM): 41.3%
CCCCNc1ncc2c(-c3ccc(F)cc3)nn(C[C@H]3CC[C@H](N)CC3)c2n1 — inhibition (target engagement in cells, chemoproteomics; 20 mM): 7.1%
Cc1ccc(Nc2nccc(N(C)c3ccc4c(C)n(C)nc4c3)n2)cc1S(N)(=O)=O — inhibition (enzyme activity; 0.3 µM): 5%
CN(c1ncccc1CNc1nc(Nc2ccc3c(c2)CC(=O)N3)ncc1C(F)(F)F)S(C)(=O)=O — inhibition (enzyme activity; 1 µM): 36%
CNC(=O)c1cc(Oc2ccc(NC(=O)Nc3ccc(Cl)c(C(F)(F)F)c3)cc2)ccn1 — inhibition (enzyme activity; 0.3 µM): -2%
Nc1ncc2cc(-c3c(Cl)cccc3-c3cccnc3)c(N3C[C@@H]4[C@@H](N)[C@@H]4C3)nc2n1 — inhibition (enzyme activity, FRET; 25 µM): 0%
